Data as given in ChEMBL document CHEMBL1134550, “Structure-activity studies of ground- and transition-state analogue inhibitors of cyclophilin” (J Med Chem, 2001).

Molecular target: Peptidyl-prolyl cis-trans isomerase A (Homo sapiens, UniProt P62937)
Test: Binding affinity towards cyclophilin A by fluorescence
Procedure, shortened: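 Recombinant human cyclophilin A, expressed in E. coli with IPTG induction and partially purified by ammonium sulfate fractionation and DEAE-Sepharose. Intrinsic Trp fluorescence enhancement measured at room temperature in 50 mM Tris-HCl pH 7.6, 0.1 M NaCl. Kd from nonlinear least-squares fit to a quadratic binding equation.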

Peptidyl-prolyl cis-trans isomerase A, sequence (P62937 whole entry): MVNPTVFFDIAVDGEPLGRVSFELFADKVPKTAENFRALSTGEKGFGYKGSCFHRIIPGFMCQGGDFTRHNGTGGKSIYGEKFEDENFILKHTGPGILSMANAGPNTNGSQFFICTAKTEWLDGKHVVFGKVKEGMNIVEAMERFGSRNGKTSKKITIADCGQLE

Compound | Kd [µM]
COC(=O)[C@]12CCCN1C(=O)[C@](Cc1ccc3ccccc3c1)(NC(=O)OCc1ccccc1)CC2 | 4.7
COC(=O)[C@]12CCCN1C(=O)[C@](Cc1ccc3ccccc3c1)(NC(=O)OC(C)(C)C)CC2 | 17
COC(=O)[C@]12CCCN1C(=O)[C@](Cc1ccccc1)(NC(=O)OCc1ccccc1)CC2 | 124
COC(=O)[C@]12CCCN1C(=O)[C@](Cc1ccccc1)(NC(=O)OC(C)(C)C)CC2 | 140
COC(=O)[C@]12CCCN1C(=O)[C@H](NC(=O)OCc1ccccc1)CC2 | > 200
COC(=O)[C@]12CCCN1C(=O)[C@](Cc1ccc3ccccc3c1)(NC(C)=O)CC2 | 1.5

Now from value to molecule:

Kd [µM] | Compound
> 200 | COC(=O)[C@]12CCCN1C[C@@H](NC(=O)OC(C)(C)C)CC2
> 200 | COC(=O)[C@]12CCCN1C[C@H](NC(=O)OC(C)(C)C)CC2
> 200 | COC(=O)[C@]12CCCN1C(=O)[C@H](NC(=O)OC(C)(C)C)CC2
> 200 | COC(=O)[C@]12CCCN1C(=O)[C@@H](NC(=O)OC(C)(C)C)CC2
77 | COC(=O)[C@]12CCCN1C[C@](Cc1ccc3ccccc3c1)(NC(=O)OC(C)(C)C)CC2
